Experimental data: ChEMBL document CHEMBL1139313, “Synthesis and antimalarial activity of new 4-amino-7-chloroquinolyl amides, sulfonamides, ureas and thioureas” (Bioorg Med Chem, 2009)

Tests used:
[1] = system: Plasmodium falciparum; experiment: Antimalarial activity against chloroquine-sensitive Plasmodium falciparum HB3 after 72 hrs; assay type: functional, organism-based; conditions: HB3, 72 h
In short: (§1)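 SYBR Green I growth assay. Sorbitol-synchronized P. falciparum cultures (>95% ring stage) at final 1% hematocrit and 0.5% parasitemia, exposed to drug dilutions in complete medium for 72 h at 37 °C. Dye added, then 1 h at 37 °C; fluorescence read at 490 nm excitation / 530 nm emission. Each dilution run in triplicate; IC50 averaged over ≥2 separate assays. RI relates Dd2 IC50 to HB3 IC50.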

[2] = system: Plasmodium falciparum; experiment: Antimalarial activity against chloroquine-resistant Plasmodium falciparum Dd2 after 72 hrs; assay type: functional, organism-based; conditions: Dd2, 72 h; in short: as §1
[3] = Resistant index, IC50 for chloroquine-resistant Plasmodium falciparum Dd2 to IC50 for chloroquine-sensitive Plasmodium falciparum HB3; assay type: functional; in short: as §1

SMILES	IC50 [1]	IC50 [2]	Ratio IC50 [3]
CN(C)c1ccc(NC(=O)NCCCNc2ccnc3cc(Cl)ccc23)cc1	436 nM	674 nM	1.6
CCN(CCNC(=O)C(F)(F)C(F)(F)C(F)(F)F)CCNc1ccnc2cc(Cl)ccc12	180 nM	556 nM	3.1
CC(C)(C)OC(=O)N1CCC[C@H]1C(=O)NCCCNc1ccnc2cc(Cl)ccc12	> 1000 nM	> 1000 nM	
O=C(NCCCNc1ccnc2cc(Cl)ccc12)c1cc(C(F)(F)F)cc(C(F)(F)F)c1	145 nM	236 nM	1.6
CCN(CCNc1ccnc2cc(Cl)ccc12)CCNS(=O)(=O)c1cccc2cccnc12	310 nM	443 nM	1.4
CCN(CC)CCC(=O)NCCCCNc1ccnc2cc(Cl)ccc12	29 nM	> 1000 nM	
COc1ccc(NC(=S)NCCCNc2ccnc3cc(Cl)ccc23)cc1	229 nM	353 nM	1.5
CCN(CCCCNc1ccnc2cc(Cl)ccc12)CCNS(=O)(=O)c1cccc2c(N(C)C)cccc12	82 nM	125 nM	1.5
CN(C)c1cccc2c(S(=O)(=O)NCCCNc3ccnc4cc(Cl)ccc34)cccc12	754 nM	966 nM	1.3
Nc1ccc(N)c(C(=O)NCCCNc2ccnc3cc(Cl)ccc23)c1	179 nM	651 nM	3.6
COc1cc([N+](=O)[O-])ccc1NC(=S)NCCCNc1ccnc2cc(Cl)ccc12	208 nM	801 nM	3.9
CN(C)c1ccc(NC(=S)NCCCNc2ccnc3cc(Cl)ccc23)c2ccccc12	291 nM	606 nM	2.1
O=C(NCCCNc1ccnc2cc(Cl)ccc12)C(F)(F)C(F)(F)C(F)(F)C(F)(F)C(F)(F)C(F)(F)C(F)(F)F	166 nM	197 nM	1.2
COc1ccccc1NC(=O)NCCCNc1ccnc2cc(Cl)ccc12	365 nM	539 nM	1.5
CCN(CCNc1ccnc2cc(Cl)ccc12)CCNS(=O)(=O)c1cccc2c(N(C)C)cccc12	18 nM	23 nM	1.3
CN(C)c1cccc(C(=O)NCCCNc2ccnc3cc(Cl)ccc23)c1	449 nM	792 nM	1.8
CCN(CCNc1ccnc2cc(Cl)ccc12)CCNS(=O)(=O)c1ccc(Oc2ccccc2)nc1	140 nM	274 nM	2
CCN(CCNC(=O)c1ccc(F)cc1NCc1ccccc1)CCNc1ccnc2cc(Cl)ccc12	80 nM	199 nM	2.5
O=C(NCCCNc1ccnc2cc(Cl)ccc12)c1ccccc1Nc1cccc2ccccc12	> 1000 nM	> 1000 nM	
CCN(CC)CCC(=O)NCCCCCNc1ccnc2cc(Cl)ccc12	16 nM	672 nM	41.2
O=S(=O)(NCCCNc1ccnc2cc(Cl)ccc12)c1ccc(Oc2ccccc2)nc1	> 1000 nM	> 1000 nM	
CC(C)(C)OC(=O)N[C@@H](Cc1c[nH]c2ccccc12)C(=O)NCCCNc1ccnc2cc(Cl)ccc12	479 nM	> 1000 nM	
CC(C)(C)OC(=O)N[C@H](Cc1c[nH]c2ccccc12)C(=O)NCCCNc1ccnc2cc(Cl)ccc12	500 nM	764 nM	1.5
CCN(CCNC(=O)c1cc(C(F)(F)F)cc(C(F)(F)F)c1)CCNc1ccnc2cc(Cl)ccc12	97 nM	137 nM	1.4
O=C(NCCCNc1ccnc2cc(Cl)ccc12)C(F)(F)C(F)(F)C(F)(F)F	234 nM	277 nM	1.2

SMILES	IC50 [1]	IC50 [2]	Ratio IC50 [3]
CCN(CCCNc1ccnc2cc(Cl)ccc12)CCNS(=O)(=O)c1cccc2c(N(C)C)cccc12	115 nM	411 nM	3.6
CN1CCOc2cc(S(=O)(=O)NCCCNc3ccnc4cc(Cl)ccc34)ccc21	960 nM	> 1000 nM	
CCN(CCNC(=O)C(F)(F)C(F)(F)C(F)(F)C(F)(F)C(F)(F)C(F)(F)C(F)(F)F)CCNc1ccnc2cc(Cl)ccc12	72 nM	87 nM	1.2
CCN(CCNC(=O)c1c(F)c(F)c(F)c(F)c1F)CCNc1ccnc2cc(Cl)ccc12	118 nM	314 nM	2.7
O=C(NCCCNc1ccnc2cc(Cl)ccc12)c1ccc(O)nc1	> 1000 nM	> 1000 nM	
CC(C)(C)OC(=O)N[C@@H](CCCCNC(=O)OCc1ccccc1)C(=O)NCCCNc1ccnc2cc(Cl)ccc12	902 nM	> 1000 nM	
CCN(CCCCCNc1ccnc2cc(Cl)ccc12)CCNS(=O)(=O)c1cccc2c(N(C)C)cccc12	70 nM	115 nM	1.7
CCN(CCCC(C)Nc1ccnc2cc(Cl)ccc12)CCNS(=O)(=O)c1cccc2c(N(C)C)cccc12 (stereo not given)	220 nM	260 nM	1.2
O=C(NCCCNc1ccnc2cc(Cl)ccc12)c1ccccc1Sc1ccccc1	> 1000 nM	> 1000 nM	
O=C(NCCCNc1ccnc2cc(Cl)ccc12)c1ccccc1NCCc1ccccc1	> 1000 nM	> 1000 nM	
CCN(CC)CCC(=O)NCCCCCCNc1ccnc2cc(Cl)ccc12	28 nM	385 nM	12.9
CCN(CCNc1ccnc2cc(Cl)ccc12)CCNS(=O)(=O)c1cccnc1	124 nM	512 nM	4.1
O=C(NCCCNc1ccnc2cc(Cl)ccc12)c1cccnc1	> 1000 nM	> 1000 nM	
COc1cc([N+](=O)[O-])ccc1NC(=O)NCCCNc1ccnc2cc(Cl)ccc12	281 nM	> 1000 nM	
COc1ccc(NC(=O)NCCCNc2ccnc3cc(Cl)ccc23)cc1	316 nM	596 nM	1.9
CCN(CCCCCCNc1ccnc2cc(Cl)ccc12)CCNS(=O)(=O)c1cccc2c(N(C)C)cccc12	272 nM	147 nM	0.5
CCN(CC)CCC(=O)NCCNc1ccnc2cc(Cl)ccc12	32 nM	760 nM	24.1
O=C(CCc1nc2ccccc2[nH]1)NCCCNc1ccnc2cc(Cl)ccc12	756 nM	> 1000 nM	
CN(C)c1ccc(NC(=S)NCCCNc2ccnc3cc(Cl)ccc23)cc1	272 nM	482 nM	1.8
O=S(=O)(NCCCNc1ccnc2cc(Cl)ccc12)c1cccc2cccnc12	453 nM	607 nM	1.3
O=C(NCCCNc1ccnc2cc(Cl)ccc12)c1ccccc1SC1CCCCC1	> 1000 nM	> 1000 nM	
CCN(CCNc1ccnc2cc(Cl)ccc12)CCNS(=O)(=O)c1ccc2c(c1)OCCN2C	171 nM	286 nM	1.7
O=C(NCCCNc1ccnc2cc(Cl)ccc12)c1ccc(F)cc1NCc1ccccc1	> 1000 nM	305 nM	
CCN(CC)CCC(=O)NCCCNc1ccnc2cc(Cl)ccc12	23 nM	559 nM	24.4
O=C(NCCCNc1ccnc2cc(Cl)ccc12)c1c(F)c(F)c(F)c(F)c1F	276 nM	510 nM	1.9
